The values below come from the array DNA melting data of Ke et al. (doi:10.1101/2024.01.08.574731).

Data set [1] in a line: folding enthalpy; higher = less favourable; fluorescence melt of hairpins on a sequencing array, two-state fit. The conditions noted are these: sodium 0.088 M. In outline:
(§1)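 Cy3 signals were normalised both to pre-quench Cy3 and to control constructs. They came from library hairpins carrying annealed Cy3 and quencher oligos on a sequenced MiSeq flow cell, imaged in 50 mM Na-HEPES pH 8.0, 25 mM NaCl, in 2.5 °C steps up to 60 °C. Bootstrapped two-state fits gave melting temperature and folding enthalpy, and four replicates were combined by inverse variance. Fitted temperatures were then raised by 9.35 °C to match UV melts.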

Data set [2] is described as follows: melting temperature; fluorescence melt of hairpins on a sequencing array, two-state fit, raised by 9.35 °C to match UV melts. As to conditions: sodium 0.088 M. The gist of the method:
as §1

For the sequence GTTGTCGAAAGACTAAC ((((((....))).))), in data set [1], the folding enthalpy was -16.9 kcal/mol. Also, the Tm in data set [2] was 38 °C.

For GTTGTCGGAAACGACAAC (((((((....))))))), in data set [1], the folding enthalpy is -34.6 kcal/mol. For the same sequence, the Tm in data set [2] turned out to be 67 °C.

Regarding GTTGTCGGAAACGATAGC (.(.(((....))).).), the folding enthalpy in data set [1] is -17.1 kcal/mol. The Tm in data set [2] was 32.4 °C.

GTTGTGCGAAAGCATAAC (((.(((....))).))): the folding enthalpy in data set [1] was -30.5 kcal/mol. The Tm in data set [2] was 54 °C.

With GTTGTGGAAACACAAC ((((((....)))))), the folding enthalpy in data set [1] is -38.3 kcal/mol. Moreover, the Tm in data set [2] came to 58.3 °C.

With GTTGTGGGAAACCATGAC ((..(((....)))..)), in data set [1], the folding enthalpy was -30.4 kcal/mol. In data set [2], the Tm was found to be 34.7 °C.

With GTTGTTGGAAACAACAAC (((((((....))))))), in data set [1], the folding enthalpy was -41.5 kcal/mol. Also, the Tm in data set [2] is 58.6 °C.

As for GTTGTTGGAAACAATAAC (((.(((....))).))), the folding enthalpy in data set [1] was -20.3 kcal/mol. Also, in data set [2], the Tm is 39.6 °C.

As for GTTTAACGAAAGTTCAAC (((.(((....))).))), the folding enthalpy in data set [1] was -20.9 kcal/mol. The Tm in data set [2] amounted to 36 °C.

Turning to GTTTAACGAAAGTTGAAC (((.(((....))).))), the folding enthalpy in data set [1] was -29.9 kcal/mol. Moreover, in data set [2], the Tm came to 44.7 °C.

With GTTTAAGGAAACTTAGAC ((.((((....)))).)), the folding enthalpy in data set [1] is -14.3 kcal/mol. Besides, the Tm in data set [2] is 32.6 °C.

For the sequence GTTTACACGAAAGTGAAC (((..(((....)))))), the folding enthalpy in data set [1] was -11.9 kcal/mol. The Tm in data set [2] was found to be 25.7 °C.

Take GTTTACGAAAGTAAAC ((((((....)))))): in data set [1], the folding enthalpy was -28.3 kcal/mol. The Tm in data set [2] came to 57.3 °C.

As for GTTTACGAAAGTACAAAC ((((((....)))..))), the folding enthalpy in data set [1] was -10.6 kcal/mol. For the same sequence, in data set [2], the Tm was 26.2 °C.

In the case of GTTTAGGGAAACCCAAAC ((((.((....)).)))), in data set [1], the folding enthalpy is -24.7 kcal/mol. Also, the Tm in data set [2] was determined as 33.2 °C.

GTTTAGGGAAACCTAAGC (.(((((....))))).): in data set [1], the folding enthalpy was -21.8 kcal/mol. In addition, the Tm in data set [2] was 33.8 °C.

Consider GTTTAGGGAAACCTAGAC ((.((((....)))).)), for which the folding enthalpy in data set [1] is -27.4 kcal/mol. Moreover, the Tm in data set [2] is 33 °C.

As for GTTTAGGGAAACTTAAGC (.(((.(....).))).), the folding enthalpy in data set [1] was -15.4 kcal/mol. For the same sequence, in data set [2], the Tm stood at 33.6 °C.

For GTTTAGGGAAACTTAGAC ((.((.(....).)).)), the folding enthalpy in data set [1] is -13.6 kcal/mol. The Tm in data set [2] is 32.8 °C.

With GTTTATCGAAAGATAAC (((.(((....)))))), the folding enthalpy in data set [1] was -18.6 kcal/mol. The Tm in data set [2] is 35.5 °C.

As for GTTTATCGAAAGATGAAC (((.(((....))).))), in data set [1], the folding enthalpy is -31.2 kcal/mol. The Tm in data set [2] was determined as 43.6 °C.

With GTTTATCGAAAGATTAAC (((.(((....))).))), the folding enthalpy in data set [1] was -28.9 kcal/mol. The Tm in data set [2] was found to be 33.5 °C.

For GTTTATGAAAATAAAC ((((((....)))))), the folding enthalpy in data set [1] was -33 kcal/mol. Moreover, the Tm in data set [2] came out at 42.4 °C.

In the case of GTTTATGGAAACATAAAC (((((((....))))))), the folding enthalpy in data set [1] is -38.1 kcal/mol. In addition, the Tm in data set [2] worked out at 50 °C.

In the case of GTTTCACGAAAGTGGAAC (((.(((....))).))), the folding enthalpy in data set [1] is -30.5 kcal/mol. For the same sequence, in data set [2], the Tm was found to be 52.2 °C.

For the sequence GTTTCAGGAAACTAAAAC ((((.((....)).)))), the folding enthalpy in data set [1] was -8.21 kcal/mol. Moreover, in data set [2], the Tm came to 29.2 °C.

Regarding GTTTCAGGAAACTGGAAC (((.(((....))).))), the folding enthalpy in data set [1] is -26.4 kcal/mol. Also, the Tm in data set [2] worked out at 43.3 °C.

GTTTCCCGAAAGGGAAC (((.(((....)))))): the folding enthalpy in data set [1] is -14.1 kcal/mol. Also, the Tm in data set [2] amounted to 50.6 °C.

On to GTTTCCCGAAAGGGCAAC (((.(((....))).))), for which, in data set [1], the folding enthalpy is -21.7 kcal/mol. Moreover, in data set [2], the Tm worked out at 42 °C.

GTTTCCCGAAAGGGTAAC (((.(((....))).))): the folding enthalpy in data set [1] was -22.5 kcal/mol. Also, the Tm in data set [2] was 47.9 °C.

For the sequence GTTTCCGAAAGGAACAAC ((((((....)))..))), the folding enthalpy in data set [1] was -13.7 kcal/mol. In addition, the Tm in data set [2] amounted to 31.2 °C.

As to GTTTCCGGAAACGAAAAC ((((.((....)).)))), the folding enthalpy in data set [1] was -16.8 kcal/mol. In addition, the Tm in data set [2] is 38.8 °C.

With GTTTCGCGAAAGCGCAAC (((.(((....))).))), in data set [1], the folding enthalpy is -22.8 kcal/mol. In addition, the Tm in data set [2] was 44.7 °C.

For GTTTCGGGAAACCGAAGC (.(((((....))))).), the folding enthalpy in data set [1] was -23.4 kcal/mol. In addition, the Tm in data set [2] is 47.3 °C.

For the sequence GTTTCTCCGAAAGGAAAC (((..(((....)))))), the folding enthalpy in data set [1] is -14.8 kcal/mol. In addition, the Tm in data set [2] came out at 33 °C.

Consider GTTTCTCGAAAGAGTAAC (((.(((....))).))), for which the folding enthalpy in data set [1] was -26.7 kcal/mol. Besides, the Tm in data set [2] was determined as 38 °C.

Turning to GTTTGACGAAAGTCAAC (((.(((....)))))), the folding enthalpy in data set [1] is -14 kcal/mol. Moreover, in data set [2], the Tm is 46 °C.

Consider GTTTGAGGAAACTTAAAC ((((.((....)).)))), for which the folding enthalpy in data set [1] was -18.4 kcal/mol. The Tm in data set [2] was 36.9 °C.

As to GTTTGCCGAAAGGCTAAC (((.(((....))).))), the folding enthalpy in data set [1] is -20.1 kcal/mol. In data set [2], the Tm stood at 51.7 °C.

As for GTTTGCGAAAGCAAAAAC ((((((....)))..))), in data set [1], the folding enthalpy was -10.9 kcal/mol. Besides, the Tm in data set [2] was found to be 40.3 °C.

For GTTTGCGAAAGCACAAC ((((((....))).))), the folding enthalpy in data set [1] was -17.1 kcal/mol. Further, the Tm in data set [2] is 41.1 °C.

Consider GTTTGCGAAAGCACGAAC ((((((....)))..))), for which the folding enthalpy in data set [1] was -9.85 kcal/mol. Moreover, the Tm in data set [2] was determined as 27.1 °C.

As to GTTTGCGAAAGCAGAAAC ((((((....)))..))), in data set [1], the folding enthalpy is -11.2 kcal/mol. For the same sequence, in data set [2], the Tm stood at 34.2 °C.

Regarding GTTTGCGAAAGCAGGAAC ((((((....)))..))), the folding enthalpy in data set [1] is -10.3 kcal/mol. Further, the Tm in data set [2] was found to be 30.7 °C.

On to GTTTGCGCGAAAGCGAAC (((..(((....)))))), for which the folding enthalpy in data set [1] was -12 kcal/mol. Further, the Tm in data set [2] was found to be 36.5 °C.

With GTTTGCGGAAACACAAAC (((((.(....).))))), in data set [1], the folding enthalpy is -34.2 kcal/mol. The Tm in data set [2] was found to be 42.1 °C.

On to GTTTGCGGAAACGCAAGC (.(((((....))))).), for which the folding enthalpy in data set [1] is -23.4 kcal/mol. Further, the Tm in data set [2] turned out to be 54.6 °C.

Consider GTTTGCGGAAACGCAGAC ((.((((....)))).)), for which the folding enthalpy in data set [1] was -24.6 kcal/mol. The Tm in data set [2] is 51.8 °C.

As for GTTTGGGGAAACCTAAAC ((((.((....)).)))), the folding enthalpy in data set [1] was -35.5 kcal/mol. Further, the Tm in data set [2] is 40 °C.

In the case of GTTTGGGGAAACTCAGAC ((.((.(....).)).)), the folding enthalpy in data set [1] was -9.8 kcal/mol. Further, the Tm in data set [2] turned out to be 27 °C.

On to GTTTTCGAAAGAAAAAAC ((((((....)))..))), for which the folding enthalpy in data set [1] was -11.1 kcal/mol. Further, the Tm in data set [2] was 29.8 °C.

GTTTTCGAAAGAAAAAC ((((((....))).))): the folding enthalpy in data set [1] is -15.8 kcal/mol. Further, the Tm in data set [2] turned out to be 39.2 °C.

As for GTTTTGAAAAAAAC (((((....))))), in data set [1], the folding enthalpy is -12 kcal/mol. Further, the Tm in data set [2] turned out to be 37.6 °C.

As to GTTTTGGGAAACTAAAGC (.(((.(....).))).), the folding enthalpy in data set [1] was -16.3 kcal/mol. For the same sequence, in data set [2], the Tm is 27.3 °C.

Regarding GTTTTTCGAAAGAAAAC (((.(((....)))))), the folding enthalpy in data set [1] is -21.4 kcal/mol. Moreover, the Tm in data set [2] was 35.8 °C.
